ChEMBL document CHEMBL1128339, “Discovery of 6,11-ethano-12,12-diaryl-6,11-dihydrobenzo[b]quinolizinium cations, a novel class of N-methyl-D-aspartate antagonists” (J Med Chem, 1995)

What was measured:
[1] = molecular target: Glutamate NMDA receptor (Rattus norvegicus) (UniProt P35439+Q00959+Q00960+Q00961+Q62645+Q8VHN2+Q9R1M7); assay: Compound at 10 uM was tested for the inhibition of radioligand [3H]TCP binding to TCP site of NMDA receptor in rat brain homogenate; type: tissue-based
Mus musculus [2] = species on record: Mus musculus; assay: Inhibitory concentration against NMDA-induced cell death in cultured mouse cortical neurons; type: functional
Glutamate NMDA receptor = assay: Binding affinity at TCP site of NMDA receptor was determined in rat brain homogenate by [3H]TCP displacement.; type: tissue-based
[3] = LogD value of the compound; type: physicochemical; details: octanol/water
Procedure, shortened: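 LogD is the partition coefficient between octanol and pH 7.4 buffer. It was measured instrumentally by an outside laboratory.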

Mus musculus [4] = assay: NMDA antagonistic activity was evaluated […] in cultured mouse cortical neurons by patch clamp recordings designed to measure closed state binding to NMDA receptor-ionophore complex; type: functional
Mus musculus [5] = assay: NMDA antagonistic activity was evaluated […] in cultured mouse cortical neurons by patch clamp recordings designed to measure open state binding to NMDA receptor-ionophore complex; type: functional
[6] = (§1) Ratio of IC50 value for closed channel binding to that of open channel binding.; type: functional
Mus musculus [7] = assay: NMDA antagonistic activity was evaluated […] in cultured mouse cortical neurons by patch clamp recordings designed to measure closed state binding to NMDA receptor-ionophore complex at 100 uM; type: functional
Procedure, shortened: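 Value is the percent inhibition of NMDA-induced current at 100 μM, under closed-channel conditions in mouse cortical neuronal cultures.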

Mus musculus [8] = species on record: Mus musculus; assay: as §1; type: functional
Rattus norvegicus = assay: In vivo anti-ischemic activity was evaluated in a rat middle cerebral artery occlusion/ reperfusion model of focal ischemia at a dose of 6 mg/kg/h for 6.5 hr (iv, infusion); type: functional
Procedure, shortened: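 Rats underwent middle cerebral artery occlusion followed by reperfusion (focal ischemia). The drug was given by continuous intravenous infusion. The read-out was reduction in infarct volume (n = 15).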

SMILES	IC50 (Mus musculus [2]) [nM]	Ki (Glutamate NMDA receptor) [nM]	other results
Clc1ccc(C2(c3ccc(Cl)cc3)CC3c4ccccc4C2c2cccc[n+]23)cc1 (stereo not drawn)	–	–	inhibition [1]: 45%
c1ccc(C2(c3ccccc3)CC3c4ccccc4C2c2cccc[n+]23)cc1 (stereo not drawn)	197	8.2	–
COc1cccc(C2(c3cccc(OC)c3)CC3c4ccccc4C2c2cccc[n+]23)c1 (stereo not drawn)	–	41	–
c1ccc2c(c1)C1CC(c3cocn3)(c3cocn3)C2c2cccc[n+]21 (stereo not drawn)	–	93	–
c1csc(C2(c3cccs3)CC3c4ccccc4C2c2cccc[n+]23)c1 (stereo not drawn)	23	2.1	–
c1ccc(C2(c3ccccn3)CC3c4ccccc4C2c2cccc[n+]23)nc1 (stereo not drawn)	–	8.4	–
c1cncc(C2(c3cccnc3)CC3c4ccccc4C2c2cccc[n+]23)c1 (stereo not drawn)	–	2270	–
Brc1cccc(C2(c3cccc(Br)c3)CC3c4ccccc4C2c2cccc[n+]23)c1 (stereo not drawn)	–	185	–
c1ccc2c(c1)C1CC(c3cncs3)(c3cncs3)C2c2cccc[n+]21 (stereo not drawn)	–	120	–
c1ccc2c(c1)C1CC(c3nccs3)(c3nccs3)C2c2cccc[n+]21 (stereo not drawn)	–	17	–
c1ccc(C2(N3CCCCC3)CCCCC2)cc1 [PHENCYCLIDINE]	–	–	logD ([3]; read-out: logD): 1.76; IC50 (Mus musculus [4]): 13900 nM; IC50 (Mus musculus [5]): 270 nM; Ratio [6]: 51
c1ccc2c(c1)C1CC(c3ncc[nH]3)(c3ncc[nH]3)C2c2cccc[n+]21 (stereo not drawn)	–	1670	–
CCOC1(OCC)C2c3ccccc3C([n+]3ccccc32)C1(C)C.[Cl-] (stereo not drawn)	–	5.3	logD [3]: -4.08; IC50 (Mus musculus [4]): > 100000 nM; IC50 (Mus musculus [5]): 260 nM; Inhibition (Mus musculus [7]): -8.5%; Ratio (Mus musculus [8]): >384
COc1ccc(C2(c3ccc(OC)cc3)CC3c4ccccc4C2c2cccc[n+]23)cc1 (stereo not drawn)	–	28100	–
C[C@]12N[C@H](Cc3ccccc31)c1ccccc12 [DIZOCILPINE]	67	–	logD ([3]; read-out: logD): 1.79; IC50 (Mus musculus [4]): 5800 nM; IC50 (Mus musculus [5]): 100 nM
c1coc(C2(c3ccco3)CC3c4ccccc4C2c2cccc[n+]23)c1 (stereo not drawn)	36	1.9	–
c1ccc2c(c1)C1CC(c3ccncc3)(c3ccncc3)C2c2cccc[n+]21 (stereo not drawn)	–	–	inhibition [1]: 54%
Fc1ccc(C2(c3ccc(F)cc3)CC3c4ccccc4C2c2cccc[n+]23)cc1 (stereo not drawn)	–	2210	–
c1ccc2c(c1)C1CC(c3cc[nH]c3)(c3cc[nH]c3)C2c2cccc[n+]21 (stereo not drawn)	30	3.1	–
Brc1ccc(C2(c3ccc(Br)cc3)CC3c4ccccc4C2c2cccc[n+]23)cc1 (stereo not drawn)	–	–	inhibition [1]: 22%
c1ccc2c(c1)C1CC(c3ccsc3)(c3ccsc3)C2c2cccc[n+]21 (stereo not drawn)	45	1.8	–
[Cl-].c1ccc2c(c1)C1CC(c3ccoc3)(c3ccoc3)C2c2cccc[n+]21 (stereo not drawn)	39	1.8	logD ([3]; read-out: logD): -3.41; IC50 (Mus musculus [4]): > 100000 nM; IC50 (Mus musculus [5]): 140 nM; Inhibition (Mus musculus [7]): 12%; Ratio (Mus musculus [8]): >700; inhibition in vivo at 6 mg/kg/h (Rattus norvegicus): 50%
c1ccc2c(c1)C1CC(c3cc[nH]n3)(c3cc[nH]n3)C2c2cccc[n+]21 (stereo not drawn)	271	13	–
Clc1cccc(C2(c3cccc(Cl)c3)CC3c4ccccc4C2c2cccc[n+]23)c1 (stereo not drawn)	–	104	–
